Data as given in ChEMBL document CHEMBL1144203, “Synthesis and antiviral evaluation of acyclic azanucleosides developed from sulfanilamide as a lead structure” (Bioorg Med Chem, 2008).
The source made the active and inactive calls. No cut-off for these calls is given here.

Key:
MDCK = assay: Cytotoxicity against MDCK cells assessed as decrease in cell viability upto 100 uM by MTS assay; format: cell-based, Canis lupus familiaris; conditions: dog
Feline coronavirus = assay: Antiviral activity against feline coronavirus infected in CRFK cells assessed as inhibition of virus-induced cytopathic effect at 100 uM by MTS assay; format: functional, organism-based
Felid alphaherpesvirus 1 = assay: Antiviral activity against feline herpes virus infected in CRFK cells assessed as inhibition of virus-induced cytopathic effect at 100 uM by MTS assay; format: functional, organism-based
[1] = Cytotoxicity against CRFK cells assessed as decrease in cell viability upto 100 uM by MTS assay; format: cell-based, Felis catus; conditions: cat
[2] = system: Respiratory syncytial virus; assay: Antiviral activity against respiratory syncytial virus infected in HeLa cells assessed as inhibition of virus-induced cytopathic effect at 100 uM by MTS assay; format: functional, organism-based
Procedure, shortened: (§1)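 HeLa cells were infected with the virus, and compounds were tested up to 100 μM. EC50 is the concentration that halves virus-induced cytopathic effect, read by visual CPE scoring or by MTS formazan colorimetric viability measurement.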

Human alphaherpesvirus 2 = assay: Antiviral activity against HSV2 virus infected in HEL cells assessed as inhibition of virus-induced cytopathic effect at 100 uM by MTS assay; format: functional, organism-based
HeLa = assay: Cytotoxicity against human HeLa cells assessed as decrease in cell viability upto 100 uM by MTS assay; format: functional, cell-based
Procedure, shortened: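 Uninfected HeLa host cells were tested up to 100 μM. CC50 is the concentration causing a 50% drop in cell viability by colorimetric formazan-based MTS assay. Alternatively, MCC is the minimal concentration giving microscopically detectable alteration of normal cell morphology.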

Sindbis virus = assay: Antiviral activity against Sindbis virus infected in Vero cells assessed as inhibition of virus-induced cytopathic effect at 100 uM by MTS assay; format: functional, organism-based
Procedure, shortened: (§2)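 Vero cell monolayers were infected with the virus in cell-based CPE assays. EC50 is the concentration giving 50% inhibition of virus-induced cytopathic effect, scored visually or by MTS formazan colorimetric cell-viability read-out. The highest concentration tested was 100 μM for most compounds and lower for a few.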

Punta Toro virus [3] = assay: Antiviral activity against Punta Toro virus infected in Vero cells assessed as inhibition of virus-induced cytopathic effect at 100 uM by MTS assay; format: functional, organism-based; procedure, shortened: as §2
Human respirovirus 3 = assay: Antiviral activity against Parainfluenza 3 virus infected in Vero cells assessed as inhibition of virus-induced cytopathic effect at 100 uM by MTS assay; format: functional, organism-based; procedure, shortened: as §2
Coxsackievirus B4 [4] = assay: Antiviral activity against Coxsackievirus B4 infected in Vero cells assessed as inhibition of virus-induced cytopathic effect at 100 uM by MTS assay; format: functional, organism-based; procedure, shortened: as §2
Human alphaherpesvirus 1 = assay: Antiviral activity against HSV1 virus infected in HEL cells assessed as inhibition of virus-induced cytopathic effect at 100 uM by MTS assay; format: functional, organism-based
Vero = assay: Cytotoxicity against african green monkey Vero cells assessed as decrease in cell viability upto 100 uM by MTS assay; format: cell-based; conditions: chlorocebus sabaeus
[5] = system: Mammalian orthoreovirus 1; assay: Antiviral activity against Reovirus1 infected in Vero cells assessed as inhibition of virus-induced cytopathic effect at 100 uM by MTS assay; format: functional, organism-based; procedure, shortened: as §2
HEL = assay: Cytotoxicity against HEL cells assessed as decrease in cell viability upto 100 uM by MTS assay; format: cell-based; conditions: human
Coxsackievirus B4 [6] = assay: Antiviral activity against Coxsackievirus B4 infected in HeLa cells assessed as inhibition of virus-induced cytopathic effect at 100 uM by MTS assay; format: functional, organism-based; procedure, shortened: as §1
[7] = Cytotoxicity against CRFK cells assessed as decrease in cell viability by MTS assay; format: cell-based, Felis catus; conditions: cat
Procedure, shortened: (§3)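 Uninfected host cells were exposed to compound. CC50 was taken as the concentration giving a 50% fall in cell viability, measured by a colorimetric formazan-based MTS assay.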

Coxsackievirus B4 [8] = assay: Antiviral activity against Coxsackievirus B4 infected in Vero cells assessed as inhibition of virus-induced cytopathic effect by MTS assay; format: functional, organism-based; conditions: Enterovirus B
Procedure, shortened: (§4)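 Vero cell monolayers infected with Coxsackie B4 virus or Punta Toro virus, with test compounds at up to 100 μM. EC50 is the concentration giving 50% inhibition of virus-induced cytopathic effect (CPE), scored visually or from cell viability by the colorimetric formazan-based MTS assay.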

[9] = Cytotoxicity against MDCK cells assessed as decrease in cell viability by MTS assay; format: cell-based, Canis lupus familiaris; conditions: dog; procedure, shortened: as §3
[10] = Cytotoxicity against MDCK cells assessed as alteration in cell morphology by MTS assay; format: cell-based, Canis lupus familiaris; conditions: dog
Procedure, shortened: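 Uninfected host cells were exposed to compound and examined under the microscope. MCC was the minimal compound concentration causing a microscopically detectable change in normal cell morphology.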

Punta Toro virus [11] = assay: Antiviral activity against Punta Toro virus infected in Vero cells assessed as inhibition of virus-induced cytopathic effect by MTS assay; format: functional, organism-based; procedure, shortened: as §4

Compound | Activity (Feline coronavirus) | Activity (Felid alphaherpesvirus 1) | Activity [2] | Activity (Human alphaherpesvirus 2) | Activity (HeLa) | Activity (Sindbis virus) | Activity (Human respirovirus 3) | Activity (Human alphaherpesvirus 1) | Activity [5] | Activity (HEL) | Activity (Coxsackievirus B4 [6]) | also measured
CC(=O)Nc1ccc(S(=O)(=O)N(CCO)Cn2ccc(=O)[nH]c2=O)cc1 | inactive | inactive | inactive | inactive | inactive | inactive | inactive | inactive | inactive | Not Active | inactive | Activity (MDCK): Not Active; Activity [1]: Not Active; Activity (Punta Toro virus [3]): inactive; Activity (Coxsackievirus B4 [4]): inactive; Activity (Vero): Not Active
CC(C)(C)C(=O)OCCN(Cn1cc(F)c(=O)[nH]c1=O)S(=O)(=O)c1cccc([N+](=O)[O-])c1 | inactive | inactive | inactive | inactive | inactive | inactive | inactive | inactive | inactive | Not Active | inactive | CC50 [7]: 95 µM; EC50 (Coxsackievirus B4 [8]): 100 µM; CC50 [9]: > 100 µM; MCC [10]: ≥ 100 µM; EC50 (Punta Toro virus [11]): 100 µM
